In ChEMBL document CHEMBL1153616, “Synthesis and antiviral activity of new pyrazole and thiazole derivatives” (Eur J Med Chem, 2009):
≈ marks a conversion by molar mass, not a printed value.

Assays:
[1] = tested on: Sindbis virus; test: Antiviral activity against Sindbis virus infected in african green monkey Vero cells assessed as inhibition of virus-induced cytopathicity after 3 days postinfection; type: functional, organism-based; conditions: 72 h
Summary of the method: (§1)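 Confluent cell monolayers infected with 100 CCID50 virus; after 2 h adsorption at 37 °C, virus removed and serial compound dilutions added (DMSO stocks 10 mg/ml). Incubated 37 °C for 3 days until complete CPE in untreated virus control. EC50 = concentration protecting 50% of infected cells from viral cytopathogenicity; ">" marks highest concentration tested.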

[2] = tested on: Respiratory syncytial virus; test: Antiviral activity against RSV infected in human HeLa cells assessed as inhibition of virus-induced cytopathicity after 3 days; type: functional, organism-based; conditions: 72 h; summary of the method: as §1
[3] = tested on: Coxsackievirus B4; test: Antiviral activity against Coxsackievirus B4 infected in african green monkey Vero cells assessed as inhibition of virus-induced cytopathicity after 3 days; type: functional, organism-based; conditions: Enterovirus B, 72 h; summary of the method: as §1
[4] = tested on: Mammalian orthoreovirus 1; test: Antiviral activity against Reovirus 1 infected in african green monkey Vero cells assessed as inhibition of virus-induced cytopathicity after 3 days; type: functional, organism-based; conditions: Mammalian orthoreovirus 1, Vero, 72 h; summary of the method: as §1
[5] = Cytotoxicity against african green monkey Vero cells assessed as minimum cytotoxic concentration required to cause microscopically detectable alteration in normal cell morphology; type: cell-based; conditions: chlorocebus sabaeus
Summary of the method: (§2)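 Run in parallel with antiviral assays on uninfected cell cultures; test compounds from 10 mg/ml DMSO stocks in serial dilution. Value is minimum cytotoxic concentration (MCC) producing microscopically detectable alteration of normal cell morphology.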

[6] = tested on: Coxsackievirus B4; test: Antiviral activity against Coxsackievirus B4 infected in human HeLa cells assessed as inhibition of virus-induced cytopathicity after 3 days; type: functional, organism-based; conditions: Enterovirus B, 72 h
Summary of the method: (§3)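 Confluent cell monolayers infected with 100 CCID50 virus; after 2 h adsorption at 37 °C, virus removed and serial compound dilutions added (DMSO stocks 10 mg/ml). Incubated 37 °C for 3 days until complete CPE in untreated virus control.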

[7] = Cytotoxicity against human HeLa cells assessed as minimum cytotoxic concentration required to cause microscopically detectable alteration in normal cell morphology; type: cell-based; summary of the method: as §2
[8] = tested on: Vesicular stomatitis virus; test: Antiviral activity against Vesicular stomatitis virus infected in human HeLa cells assessed as inhibition of virus-induced cytopathicity after 3 days; type: functional, organism-based; conditions: 72 h
[9] = tested on: Human respirovirus 3; test: Antiviral activity against Parainfluenza virus type 3 infected in african green monkey Vero cells assessed as inhibition of virus-induced cytopathicity after 3 days; type: functional, organism-based; conditions: Human respirovirus 3, Vero, 72 h; summary of the method: as §1
[10] = tested on: Punta Toro virus; test: Antiviral activity against Punta Toro virus infected in african green monkey Vero cells assessed as inhibition of virus-induced cytopathicity after 3 days; type: functional, organism-based; conditions: 72 h; summary of the method: as §3
[11] = tested on: Vaccinia virus; test: Antiviral activity against Vaccinia virus infected in human HEL cells assessed as inhibition of virus-induced cytopathicity after 3 days; type: functional, organism-based; conditions: Orthopoxvirus vaccinia, 72 h
[12] = tested on: Human alphaherpesvirus 1; test: Antiviral activity against HSV1 KOS infected in human HEL cells assessed as inhibition of virus-induced cytopathicity after 3 days; type: functional, organism-based; conditions: Human alphaherpesvirus 1, KOS, 72 h
[13] = tested on: Human alphaherpesvirus 2; test: Antiviral activity against HSV2 G infected in human HEL cells assessed as inhibition of virus-induced cytopathicity after 3 days; type: functional, organism-based; conditions: Human alphaherpesvirus 2, strain G, 72 h; summary of the method: as §1
[14] = tested on: Vesicular stomatitis virus; test: Antiviral activity against Vesicular stomatitis virus infected in human HEL cells assessed as inhibition of virus-induced cytopathicity after 3 days; type: functional, organism-based; conditions: 72 h
[15] = Cytotoxicity against HEL cells assessed as minimum cytotoxic concentration required to cause microscopically detectable alteration in normal cell morphology; type: cell-based; conditions: human; summary of the method: as §2
[16] = tested on: Human alphaherpesvirus 1; test: Antiviral activity against thymidine kinase-deficient ACV-resistant HSV1 KOS infected in human HEL cells assessed as inhibition of virus-induced cytopathicity after 3 days; type: functional, organism-based; conditions: Human alphaherpesvirus 1, KOS, 72 h

Row | SMILES | EC50 [1] [µg/mL] | EC50 [2] [µg/mL] | EC50 [3] [µg/mL] | EC50 [4] [µg/mL] | MCC [5] [µg/mL] | EC50 [6] [µg/mL] | MCC [7] [µg/mL] | EC50 [8] [µg/mL] | EC50 [9] [µg/mL] | EC50 [10] [µg/mL] | EC50 [11] [µg/mL] | EC50 [12] [µg/mL] | EC50 [13] [µg/mL] | EC50 [14] [µg/mL] | MCC [15] [µg/mL] | EC50 [16] [µg/mL]
1 | Nc1ncnc2c1ncn2C[C@H](O)CO [(S)-DHPA] | > 250 | > 250 | > 250 | > 250 | > 250 | > 250 | > 250 | > 250 | > 250 | > 250 | – | – | – | – | – | –
2 | NC(=S)N1N=C(c2ccccc2)CC1c1ccc(OCc2ccccc2)cc1 (configuration not stated) | > 20 | > 20 | > 20 | > 20 | 100 | > 20 | ≥ 20 | > 20 | > 20 | > 20 | > 20 | > 20 | > 20 | > 20 | 100 | > 20
3 | O=c1[nH]c(=O)n([C@H]2C[C@H](O)[C@@H](CO)O2)cc1/C=C/Br [BRIVUDINE] | – | – | – | – | – | – | – | – | – | – | 10 (≈ 30 µM) | 0.08 (≈ 0.24 µM) | 126 (≈ 378 µM) | > 250 | > 250 | > 250
4 | O=C1CSC(N2N=C(c3ccc(Cl)cc3)CC2c2ccc(OCc3ccccc3)cc2)=N1 (configuration not stated) | > 20 | > 20 | > 20 | > 20 | 100 | > 20 | 100 | > 20 | > 20 | > 20 | > 20 | > 20 | > 20 | > 20 | 100 | > 20
5 | NC(=S)N1N=C(c2ccc(Br)cc2)CC1c1ccc(OCc2ccccc2)cc1 (configuration not stated) | > 20 | > 20 | > 20 | > 20 | 100 | > 20 | 100 | > 20 | > 20 | > 20 | > 20 | > 20 | > 20 | > 20 | 100 | > 20
6 | O=C1CSC(N2N=C(c3ccc(Br)cc3)CC2c2ccc(OCc3ccccc3)cc2)=N1 (configuration not stated) | > 20 | > 100 | > 20 | > 20 | 100 | > 100 | > 100 | > 100 | > 20 | > 20 | > 20 | > 20 | > 20 | > 20 | 100 | > 20
7 | NC(=O)c1ncn([C@@H]2O[C@H](CO)[C@@H](O)[C@H]2O)n1 [RIBAVIRIN] | > 250 | 10 (≈ 40.9 µM) | > 250 | > 250 | > 250 | – | > 250 | 29 (≈ 119 µM) | 45 (≈ 184 µM) | – | 146 (≈ 598 µM) | > 250 | > 250 | > 250 | > 250 | > 250
8 | Clc1ccc(-c2csc(N3N=C(c4ccccc4)CC3c3ccc(OCc4ccccc4)cc3)n2)cc1 (configuration not stated) | > 20 | > 20 | > 20 | > 20 | 100 | > 20 | 100 | > 20 | > 20 | > 20 | > 20 | > 20 | > 20 | > 20 | 100 | > 20
9 | Clc1ccc(C2=NN(c3nc(-c4ccc(Cl)cc4)cs3)C(c3ccc(OCc4ccccc4)cc3)C2)cc1 (configuration not stated) | > 20 | > 100 | > 20 | > 20 | 100 | > 100 | > 100 | > 100 | > 20 | > 20 | > 100 | > 100 | > 100 | > 100 | > 100 | > 100
10 | Nc1ccn(C[C@@H](CO)OCP(=O)(O)O)c(=O)n1.O.O [CIDOFOVIR] | – | – | – | – | – | – | – | – | – | – | 10 | 3 | 5 | > 250 | > 250 | 5
